A short description of experiment [1]: Growth inhibition of human U251 cells at 10 uM after 48 hrs by sulforhodamine B colorimetric assay relative to control. The experiment is classed as functional. To be noted: U-251, 48 h, read-out: GI. In short, it runs like this: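 U251 glioblastoma cells kept in DMEM with 10% FBS at 37°C, 5% CO2. Compounds in DMSO; vehicle-only controls. SRB colorimetric read-out at a 48 h end-point. GI50 relative to untreated control calculated by the NCI-60 protocol; top concentration tested 10 μM. Mean ± S.D. of three separate SRB assays.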
(In general: The SRB assay estimates cell density from bound dye.)

The nature of experiment [2]: Growth inhibition of human U251 cells after 48 hrs by sulforhodamine B colorimetric assay. It is filed as functional. The note with it: U-251, 48 h. The procedure, abridged:
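U251 glioblastoma cells kept in DMEM with 10% FBS at 37°C, 5% CO2. Compounds in DMSO; vehicle-only controls. SRB colorimetric read-out at a 48 h end-point. Mean ± S.D. of three separate SRB assays.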

Experiment [3] deals with U-251. As to the kind of experiment: Induction of methuosis in human U251 cells assessed as formation of membrane blebs on cell surface at 2.5 uM after 48 hrs by phase contrast microscopic analysis. The experiment is classed as functional, cell-based.
Experiment [4] relates to U-251. Briefly: Induction of methuosis in human U251 cells assessed as vacuolization at 2.5 uM after 48 hrs by phase contrast microscopic analysis. The experiment is classed as functional, cell-based.
For experiment [5], the system named is U-251. As to the kind of experiment: Induction of methuosis in human U251 cells assessed as rounding of cell body at 2.5 uM after 48 hrs by phase contrast microscopic analysis. It is filed as functional, cell-based.
In experiment [6] the test system is U-251. Briefly: Mitotic arrest in human U251 cells assessed as accumulation at G2/M phase at >=500 nM after 24 hrs by propidium iodide staining based flow cytometric analysis. The experiment is classed as functional, cell-based. The procedure, abridged:
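U251 cells seeded at 3.5 × 10^5 per 60 mm dish and treated the next day for 24 h. Attached and detached cells were harvested by trypsin and fixed in ice-cold 70% ethanol. They were then suspended in PBS with 6.25 mM MgSO4 and 1 mM CaCl2, RNase A-treated at 37 °C for 15 min and stained with propidium iodide. DNA content was read by flow cytometry.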

The subject of experiment [7] is U-251. As to the kind of experiment: Induction of microtubule disruption in human U251 cells up to 2.5 uM by DAPI staining based immunofluorescence microscopy. The experiment is classed as cell-based. The procedure, abridged:
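U251 cells seeded on glass coverslips, 350,000 per 60 mm dish. One day later, fresh medium with compound at the stated concentrations was added for 24 h. Cells were fixed and stained with monoclonal anti-α-tubulin, then Alexa Fluor 568 goat anti-mouse IgG. Nuclei counterstained with DAPI.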

Experiment [8] relates to U-251. As to the kind of experiment: Induction of methuosis in human U251 cells assessed as rounding of cell body at 2.5 uM after 24 hrs by phase contrast microscopic analysis. The experiment is classed as functional, cell-based.
Experiment [9] has as its system U-251. Briefly: Induction of methuosis in human U251 cells assessed as cell detachment from dish at 2.5 uM after 24 hrs by phase contrast microscopic analysis. It is filed as functional, cell-based.

The source made the active and inactive calls. The rule behind the calls is not given here. Where only a bound is given, the exact number is not on record here.

The GI50 is the concentration giving 50% growth inhibition. Read a high GI50 as lower sensitivity of the cells. As for `COc1ccc2[nH]c(C)c(/C=C/C(=O)c3cc(OC)c(OC)c(OC)c3)c2c1`, the inhibition of growth at 10 µM in experiment [1] was < 50%. In addition, the concentration for 50% growth inhibition (GI50) in [2] was > 10 µM.
On to `COc1ccc2c(/C=C/C(=O)c3ccncc3)c(C)[nH]c2c1`, for which the outcome in the experiment with U-251 [3], in the experiment on U-251 [4], in the experiment with U-251 [5], in the experiment on U-251 [6], with U-251 [7] and in the experiment on U-251 [8] was Active. Moreover, in the experiment with U-251 [9], the outcome was Active. Besides, in experiment [2], the GI50 was 0.09 µM.
With `COc1ccc2c(c1)c(/C=C/C(=O)c1ccncc1)c(C)n2C`, in experiment [1], the inhibition of growth at 10 µM was < 50%. Besides, the 50% growth inhibitory concentration (GI50) in experiment [2] was > 10 µM.
In turn, `COc1cc(OC)c(C(=O)/C=C/c2c(C)[nH]c3ccc(OC)cc23)c(OC)c1` gave a concentration for 50% growth inhibition (GI50) in [2] of 3.74 µM.
For `COc1cccc2[nH]c(C)c(/C=C/C(=O)c3ccncc3)c12`, the outcome in the experiment with U-251 [4] was Active. This compound showed a 50% growth inhibitory concentration (GI50) in experiment [2] of 8.67 µM.
On to `COc1ccc2c(/C=C/C(=O)c3ccncc3)c(C(F)(F)F)[nH]c2c1`, for which the inhibition of growth at 10 µM in experiment [1] is < 50%. Also, the 50% growth inhibitory concentration (GI50) in [2] is > 10 µM.
Consider `COc1cc2[nH]c(C)c(/C=C/C(=O)c3ccncc3)c2cc1OC`, for which, in experiment [1], the inhibition of growth at 10 µM is < 50%. The 50% growth inhibitory concentration (GI50) in experiment [2] is > 10 µM.
In experiment [2], `COc1cccc2c(/C=C/C(=O)c3ccncc3)c(C)[nH]c12` showed a concentration for 50% growth inhibition (GI50) of 4.42 µM.

(Values after ChEMBL document CHEMBL3865789, “Synthesis and biological evaluation of isomeric methoxy substitutions on anti-cancer indolyl-pyridinyl-propenones: Effects on potency and mode of activity” (2016).)
